Assay results from PMC10345485 (Saudi Pharmaceutical Journal : SPJ, 2023).
Values joined by “and” are separate entries in the source; they are usually repeats but may differ in a detail not shown here. Identical values can stand only once.

target: urease (Canavalia ensiformis, UniProt P07374); assay: Urease inhibition assay; assay type: biochemical; details: IC50 (µM) ± SEM, in-vitro urease inhibition
Outline: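 Test compound and enzyme preincubated in pH 6.8 phosphate buffer for 10 min at 37 °C. Phenol and alkali reagents then added. Absorbance read at 625 nm. Percent inhibition calculated as (control absorbance − sample absorbance)/control absorbance × 100. Run in triplicate, with a standard urease inhibitor as positive control. Values given ± SEM.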

urease, sequence (P07374 whole entry, looked up): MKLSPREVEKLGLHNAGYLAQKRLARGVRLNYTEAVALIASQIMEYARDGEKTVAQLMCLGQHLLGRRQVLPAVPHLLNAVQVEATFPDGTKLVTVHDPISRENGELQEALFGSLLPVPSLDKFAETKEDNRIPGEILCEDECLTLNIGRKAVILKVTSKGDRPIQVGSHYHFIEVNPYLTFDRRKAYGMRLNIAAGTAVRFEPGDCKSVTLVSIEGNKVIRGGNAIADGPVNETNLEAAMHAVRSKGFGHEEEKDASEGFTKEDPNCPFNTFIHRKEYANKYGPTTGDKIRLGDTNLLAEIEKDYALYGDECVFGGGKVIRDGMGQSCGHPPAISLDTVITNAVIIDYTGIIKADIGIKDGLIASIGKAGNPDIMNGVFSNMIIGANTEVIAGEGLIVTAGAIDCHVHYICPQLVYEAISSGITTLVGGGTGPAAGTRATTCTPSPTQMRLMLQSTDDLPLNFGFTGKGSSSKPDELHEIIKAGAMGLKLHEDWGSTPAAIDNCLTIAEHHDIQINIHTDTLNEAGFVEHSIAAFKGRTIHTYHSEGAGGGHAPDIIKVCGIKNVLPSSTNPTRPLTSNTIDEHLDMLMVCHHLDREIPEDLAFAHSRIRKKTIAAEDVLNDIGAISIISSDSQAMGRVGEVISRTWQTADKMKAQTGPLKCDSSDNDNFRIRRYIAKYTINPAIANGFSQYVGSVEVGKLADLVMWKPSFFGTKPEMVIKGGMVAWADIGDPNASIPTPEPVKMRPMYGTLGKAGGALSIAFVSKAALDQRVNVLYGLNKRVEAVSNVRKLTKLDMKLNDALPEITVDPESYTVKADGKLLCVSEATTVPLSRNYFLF

SMILES | IC50
O=[N+]([O-])c1ccc(O)c(C=NN=C(Cc2ccccc2)c2ccccc2)c1 [Compound 5, 1-(1,2-diphenylethylidene)-2-(2-hydroxy-5-nitrobenzylidene)hydrazine] | 34.3 ± 0.65 µM
Clc1ccc(C=NN=C(Cc2ccccc2)c2ccccc2)cc1 [Compound 6, 1-(4-chlorobenzylidene)-2-(1,2-diphenylethylidene)hydrazine] | 28.11 ± 0.22 µM
Oc1ccc(C=NN=C(Cc2ccccc2)c2ccccc2)cc1 [Compound 9, 1-(1,2-diphenylethylidene)-2-(4-hydroxybenzylidene)hydrazine] | 48.3 µM and 47.9 µM
CSc1ccc(C=NN=C(Cc2ccccc2)c2ccccc2)cc1 [Compound 7, 1-(1,2-diphenylethylidene)-2-(4-(methylthio)benzylidene)hydrazine] | 45.9 µM and 48.3 µM
Clc1ccc(C=NN=C(Cc2ccccc2)c2ccccc2)c(Cl)c1 [Compound 3, 1-(2,4-dichlorobenzylidene)-2-(1,2-diphenylethylidene)hydrazine] | 22.2 ± 0.42 µM
Cc1ccc(C=NN=C(Cc2ccccc2)c2ccccc2)cc1 [Compound 8, 1-(1,2-diphenylethylidene)-2-(4-methylbenzylidene)hydrazine] | 47.9 µM and 45.9 µM
O=[N+]([O-])c1ccc(C=NN=C(Cc2ccccc2)c2ccccc2)cc1 [Compound 4, 1-(1,2-diphenylethylidene)-2-(4-nitrobenzylidene)hydrazine] | 26.11 ± 0.22 µM
